# Experimental data taken from ChEMBL document CHEMBL1152494, “Synthesis of some new 1,3,4-thiadiazol-2-ylmethyl-1,2,4-triazole derivatives and investigation of their antimicrobial activities” (2009).
# The source made the active and inactive calls. No cut-off for these calls is given here.
# Assays:
# Bacillus cereus [1] = assay: Antimicrobial activity against Bacillus cereus 702 Roma after 18 hrs by agar-well diffusion assay; format: functional
# Method in brief: (§1)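 Organisms suspended in Mueller Hinton broth, diluted to about 10⁶ cfu/mL, and flood-inoculated onto Mueller Hinton agar, then dried. Samples dissolved in DMSO were added to 5 mm wells cut in the agar. Plates were incubated 18 h at 35 °C, and inhibition zones were measured. Ampicillin was the standard drug, with a DMSO solvent control.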
# Candida tropicalis [2] = assay: Antimicrobial activity against Candida tropicalis ATCC 13803 after 18 hrs by agar-well diffusion assay; format: functional
# Method in brief: (§2)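 Yeast suspended in Mueller Hinton broth at about 10⁶ cfu/mL and flood-inoculated onto Sabouraud dextrose agar, then dried. Samples dissolved in DMSO were placed in 5 mm wells bored in the agar. After 18 h at 35 °C, the zone of inhibition was measured. Fluconazole was the standard drug, with a DMSO solvent control.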
# [3] = tested on: Yersinia pseudotuberculosis; assay: Antimicrobial activity against Yersinia pseudotuberculosis ATCC 911 after 18 hrs by agar-well diffusion assay; format: functional
# Method in brief: (§3)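 Bacteria were suspended in Mueller Hinton broth at about 10⁶ cfu/mL and flood-inoculated onto Mueller Hinton agar, then dried. Samples in DMSO went into 5-mm cork-bored wells. Plates were incubated 18 h at 35 °C and the zone of inhibition was read. Ampicillin was the standard, with a DMSO solvent control.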
# Enterococcus faecalis [4] = assay: Antimicrobial activity against Enterococcus faecalis ATCC 29212 after 18 hrs by agar-well diffusion assay; format: functional; method in brief: as §1
# Escherichia coli [5] = assay: Antimicrobial activity against Escherichia […] after 18 hrs by agar-well diffusion assay; format: functional; method in brief: as §1
# Staphylococcus aureus [6] = assay: Antimicrobial activity against Staphylococcus aureus ATCC […] after 18 hrs by agar-well diffusion assay; format: functional, ATCC 25923; method in brief: as §1
# Pseudomonas aeruginosa [7] = assay: Antimicrobial activity against Pseudomonas aeruginosa ATCC 27853 after 18 hrs by agar-well diffusion assay; format: functional; method in brief: as §1
# Candida albicans [8] = assay: Antimicrobial activity against Candida albicans ATCC 60193 after 18 hrs by agar-well diffusion assay; format: functional; method in brief: as §2
# Candida albicans [9] = assay: Antimicrobial activity against Candida albicans ATCC 60193 at 5 ug after 18 hrs by agar-well diffusion assay; format: functional
# Method in brief: (§4)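 Yeasts were suspended in Mueller Hinton broth at about 10⁶ cfu/mL and flood-inoculated onto Sabouraud dextrose agar, then dried. Samples in DMSO went into 5-mm wells. Plates were incubated 18 h at 35 °C and inhibition zones were measured. Fluconazole was the standard, with a DMSO solvent control.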
# Candida tropicalis [10] = assay: Antimicrobial activity against Candida tropicalis ATCC 13803 at 5 ug after 18 hrs by agar-well diffusion assay; format: functional; method in brief: as §4
# Pseudomonas aeruginosa [11] = assay: Antimicrobial activity against Pseudomonas aeruginosa ATCC 27853 at 10 ug after 18 hrs by agar-well diffusion assay; format: functional; details: ATCC 27853, 18 h, read-out: IZ; method in brief: as §1
# Escherichia coli [12] = assay: Antimicrobial activity against Escherichia […] at 10 ug after 18 hrs by agar-well diffusion assay; format: functional; details: read-out: IZ; method in brief: as §3
# Enterococcus faecalis [13] = assay: Antimicrobial activity against Enterococcus faecalis ATCC 29212 at 10 ug after 18 hrs by agar-well diffusion assay; format: functional; details: ATCC 29212, 18 h, read-out: IZ; method in brief: as §1
# Staphylococcus aureus [14] = assay: Antimicrobial activity against Staphylococcus aureus ATCC […] at 10 ug after 18 hrs by agar-well diffusion assay; format: functional; details: ATCC 25923, 18 h, read-out: IZ; method in brief: as §1
# Bacillus cereus [15] = assay: Antimicrobial activity against Bacillus cereus 702 Roma at 10 ug after 18 hrs by agar-well diffusion assay; format: functional; details: read-out: IZ; method in brief: as §1
# [16] = tested on: Yersinia pseudotuberculosis; assay: Antimicrobial activity against Yersinia pseudotuberculosis ATCC 911 at 10 ug after 18 hrs by agar-well diffusion assay; format: functional; details: ATCC 911, 18 h, read-out: IZ; method in brief: as §3
Structure (SMILES),inhibition zone (IZ) (Bacillus cereus [1]),inhibition zone (IZ) (Candida tropicalis [2]),inhibition zone (IZ) [3],inhibition zone (IZ) (Enterococcus faecalis [4]),inhibition zone (IZ) (Escherichia coli [5]),inhibition zone (IZ) (Staphylococcus aureus [6]),inhibition zone (IZ) (Pseudomonas aeruginosa [7]),inhibition zone (IZ) (Candida albicans [8]),"zone of inhibition at 5 µg/disc (Candida albicans [9]; ATCC 60193, 18 h, read-out: IZ)","zone of inhibition at 5 µg/disc (Candida tropicalis [10]; ATCC 13803, 18 h, read-out: IZ)",inhibition zone (IZ) (Staphylococcus aureus [6]; ATCC 25923),zone of inhibition at 10 µg/disc (Pseudomonas aeruginosa [11]),zone of inhibition at 10 µg/disc (Escherichia coli [12]),zone of inhibition at 10 µg/disc (Enterococcus faecalis [13]),inhibition zone (IZ) (Candida albicans [9]),zone of inhibition at 10 µg/disc (Staphylococcus aureus [14]),zone of inhibition at 10 µg/disc (Bacillus cereus [15]),zone of inhibition at 10 µg/disc [16],inhibition zone (IZ) (Candida tropicalis [10])
CCSc1nnc(Cn2nc(-c3ccc(C)cc3)n(N)c2=O)n1-c1ccc(F)cc1,9 mm,6 mm,inactive,inactive,inactive,8 mm,inactive,6 mm,–,–,–,–,–,–,–,–,–,–,–
Cc1ccc(-c2nn(Cc3nnc(S)n3-c3ccc(F)cc3)c(=O)n2N)cc1,25 mm,inactive,26 mm,30 mm,30 mm,26 mm,35 mm,inactive,–,–,–,–,–,–,–,–,–,–,–
COc1ccc(Nc2nnc(Cn3nc(-c4ccc(C)cc4)n(N)c3=O)s2)cc1,23 mm,inactive,22 mm,20 mm,30 mm,28 mm,>30 mm,inactive,–,–,–,–,–,–,–,–,–,–,–
OC(Cn1cncn1)(Cn1cncn1)c1ccc(F)cc1F [FLUCONAZOLE],–,–,–,–,–,–,–,–,25 mm,25 mm,–,–,–,–,–,–,–,–,–
COc1ccc(/C=N/n2c(-c3ccc(C)cc3)nn(Cc3nnc(S)n3-c3ccc(F)cc3)c2=O)cc1,22 mm,inactive,30 mm,24 mm,30 mm,26 mm,35 mm,inactive,–,–,–,–,–,–,–,–,–,–,–
Cc1ccc(-c2nn(Cc3nn(CN4CCN(C)CC4)c(=S)n3-c3ccc(F)cc3)c(=O)n2/N=C/c2ccc(F)cc2)cc1,8 mm,inactive,inactive,inactive,inactive,–,inactive,inactive,–,–,inactive,–,–,–,–,–,–,–,–
Cc1ccc(-c2nn(CC(=O)NNC(=S)Nc3ccc(F)cc3)c(=O)n2N)cc1,22 mm,inactive,28 mm,30 mm,34 mm,30 mm,35 mm,inactive,–,–,–,–,–,–,–,–,–,–,–
Cc1ccc(-c2nn(Cc3nn(CNCCN4CCOCC4)c(=S)n3-c3ccccc3)c(=O)n2N)cc1,inactive,inactive,inactive,inactive,inactive,–,inactive,inactive,–,–,inactive,–,–,–,–,–,–,–,–
Cc1ccc(-c2nn(Cc3nnc(N(C)c4ccccc4)s3)c(=O)n2N)cc1,7 mm,6 mm,inactive,inactive,inactive,–,inactive,inactive,–,–,inactive,–,–,–,–,–,–,–,–
Cc1ccc(-c2nn(Cc3nn(CN4CCN(C)CC4)c(=S)n3-c3ccccc3)c(=O)n2N)cc1,inactive,inactive,inactive,inactive,inactive,–,inactive,inactive,–,–,inactive,–,–,–,–,–,–,–,–
Cc1ccc(-c2nn(Cc3nnc(S)n3-c3ccccc3)c(=O)n2/N=C/c2ccc(F)cc2)cc1,20 mm,inactive,25 mm,20 mm,25 mm,28 mm,30 mm,inactive,–,–,–,–,–,–,–,–,–,–,–
COc1ccc(-n2c(Cn3nc(-c4ccc(C)cc4)n(N)c3=O)nnc2SC)cc1,inactive,inactive,inactive,inactive,inactive,–,inactive,inactive,–,–,inactive,–,–,–,–,–,–,–,–
COc1ccc(NC(=S)NNC(=O)Cn2nc(-c3ccc(C)cc3)n(N)c2=O)cc1,22 mm,inactive,25 mm,28 mm,24 mm,28 mm,35 mm,inactive,–,–,–,–,–,–,–,–,–,–,–
Cc1ccc(-c2nn(Cc3nnc(Nc4ccccc4)s3)c(=O)n2N)cc1,inactive,inactive,inactive,inactive,inactive,–,inactive,inactive,–,–,inactive,–,–,–,–,–,–,–,–
Cc1ccc(-c2nn(Cc3nnc(Nc4ccc(F)cc4)s3)c(=O)n2N)cc1,inactive,inactive,inactive,inactive,inactive,–,inactive,inactive,–,–,inactive,–,–,–,–,–,–,–,–
CC1(C)S[C@@H]2[C@H](NC(=O)[C@H](N)c3ccccc3)C(=O)N2[C@H]1C(=O)O [AMPICILLIN],–,–,–,–,–,–,–,–,–,–,–,18 mm,10 mm,10 mm,inactive,35 mm,15 mm,18 mm,inactive
Cc1ccc(-c2nn(CC(=O)NNC(=S)Nc3ccccc3)c(=O)n2N)cc1,inactive,inactive,inactive,inactive,inactive,6 mm,inactive,inactive,–,–,–,–,–,–,–,–,–,–,–
CSc1nnc(Cn2nc(-c3ccc(C)cc3)n(N)c2=O)n1-c1ccccc1,inactive,inactive,inactive,inactive,inactive,–,inactive,inactive,–,–,inactive,–,–,–,–,–,–,–,–
Cc1ccc(-c2nn(Cc3nnc(S)n3-c3ccc(F)cc3)c(=O)n2/N=C/c2ccc(F)cc2)cc1,20 mm,inactive,22 mm,20 mm,25 mm,24 mm,30 mm,inactive,–,–,–,–,–,–,–,–,–,–,–
COc1ccc(-n2c(S)nnc2Cn2nc(-c3ccc(C)cc3)n(N)c2=O)cc1,25 mm,inactive,22 mm,25 mm,28 mm,30 mm,30 mm,inactive,–,–,–,–,–,–,–,–,–,–,–
Cc1ccc(-c2nn(Cc3nnc(S)n3-c3ccccc3)c(=O)n2N)cc1,20 mm,inactive,22 mm,20 mm,25 mm,24 mm,30 mm,inactive,–,–,–,–,–,–,–,–,–,–,–
